{
  "source": "ChEMBL document CHEMBL3758134",
  "about": "“Avertoxins A-D, Prenyl Asteltoxin Derivatives from Aspergillus versicolor Y10, an Endophytic Fungus of Huperzia serrata” (J Nat Prod, 2015)",
  "key": {"[1]": {"test_system": "HeLa", "experiment": "Antiproliferative activity against human HeLa cells assessed as cell viability after 72 hrs by SRB assay", "format": "functional, cell-based", "how_it_was_run": "(§1)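 Cells grown in DMEM with 10% FBS and exposed to compound for 72 h. Viability read by sulforhodamine B (SRB) staining.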"}, "[2]": {"experiment": "Antiproliferative activity against human HCT116 cells assessed as cell viability after 72 hrs by SRB assay", "format": "functional, cell-based", "settings": "HCT-116, 72 h", "how_it_was_run": "as §1"}, "[3]": {"test_system": "MDA-MB-231", "experiment": "Antiproliferative activity against human MDA-MB-231 cells assessed as cell viability after 72 hrs by SRB assay", "format": "functional, cell-based", "settings": "MDA-MB-231, 72 h", "how_it_was_run": "as §1"}, "[4]": {"biological_target": "Acetylcholinesterase (Homo sapiens, UniProt P22303)", "sequence (P22303 whole entry)": "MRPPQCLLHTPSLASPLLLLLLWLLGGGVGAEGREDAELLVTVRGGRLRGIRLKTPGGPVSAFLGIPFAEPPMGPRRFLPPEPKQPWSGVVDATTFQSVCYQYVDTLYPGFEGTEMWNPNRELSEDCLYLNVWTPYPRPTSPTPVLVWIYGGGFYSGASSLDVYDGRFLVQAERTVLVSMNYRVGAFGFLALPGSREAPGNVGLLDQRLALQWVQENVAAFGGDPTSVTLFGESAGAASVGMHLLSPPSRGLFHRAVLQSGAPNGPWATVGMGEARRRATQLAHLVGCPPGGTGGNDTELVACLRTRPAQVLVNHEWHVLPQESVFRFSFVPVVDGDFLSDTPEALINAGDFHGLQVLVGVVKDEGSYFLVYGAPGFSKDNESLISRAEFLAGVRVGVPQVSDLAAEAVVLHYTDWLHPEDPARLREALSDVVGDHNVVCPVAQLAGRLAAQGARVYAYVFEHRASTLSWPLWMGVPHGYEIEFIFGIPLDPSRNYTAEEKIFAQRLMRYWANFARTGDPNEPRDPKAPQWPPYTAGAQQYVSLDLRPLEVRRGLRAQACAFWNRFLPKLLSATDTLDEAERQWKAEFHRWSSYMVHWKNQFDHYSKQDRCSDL", "experiment": "Inhibition of human acetylcholinesterase after 30 mins by microplate reader-based Ellman's method"}},
  "data": [
    {"compound": "COc1cc([C@@H]2c3cc4c(cc3[C@@H](O[C@@H]3O[C@@H]5CO[C@@H](C)O[C@H]5[C@H](O)[C@H]3O)[C@H]3COC(=O)[C@H]23)OCO4)cc(OC)c1O", "note": "[ETOPOSIDE]", "values": [
      {"measurement": "IC50", "setting": "[1]", "result": 3.2, "unit": "µM"},
      {"measurement": "IC50", "setting": "[2]", "result": 26.1, "unit": "µM"},
      {"measurement": "IC50", "setting": "[3]", "result": 4.2, "unit": "µM"}
    ]},
    {"compound": "CC[C@H]1O[C@@H]2O[C@H](/C=C/C=C/C=C/c3oc(=O)cc(OC/C=C(\\C)C(=O)OC)c3C)[C@H](O)[C@]2(C)[C@@]1(C)O", "values": [
      {"measurement": "IC50", "setting": "[1]", "result": "> 50", "unit": "µM"},
      {"measurement": "IC50", "setting": "[2]", "result": 9, "unit": "µM"},
      {"measurement": "IC50", "setting": "[4]", "result": 14.9, "unit": "µM"},
      {"measurement": "IC50", "setting": "[3]", "result": 35, "unit": "µM"}
    ]},
    {"compound": "COC(=O)/C(C)=C/COc1cc(=O)oc(/C=C/C=C/C=C/[C@H]2O[C@H]3O[C@H](C)[C@](C)(O)[C@@]3(C)[C@H]2O)c1C", "values": [
      {"measurement": "IC50", "setting": "[1]", "result": 11, "unit": "µM"},
      {"measurement": "IC50", "setting": "[2]", "result": 21, "unit": "µM"},
      {"measurement": "IC50", "setting": "[3]", "result": 28, "unit": "µM"}
    ]},
    {"compound": "CC[C@H]1O[C@@H]2O[C@H](/C=C/C=C/C=C/c3oc(=O)c4c(c3C)O[C@H](C)C4(C)C)[C@H](O)[C@]2(C)[C@@]1(C)O", "values": [
      {"measurement": "IC50", "setting": "[1]", "result": 48, "unit": "µM"},
      {"measurement": "IC50", "setting": "[2]", "result": 50, "unit": "µM"},
      {"measurement": "IC50", "setting": "[3]", "result": "> 50", "unit": "µM"}
    ]},
    {"compound": "CC[C@H]1O[C@@H]2O[C@H](/C=C/C=C/C=C/c3oc(=O)cc(OC)c3C)[C@H](O)[C@]2(C)[C@@]1(C)O", "values": [
      {"measurement": "IC50", "setting": "[1]", "result": "> 50", "unit": "µM"},
      {"measurement": "IC50", "setting": "[2]", "result": "> 50", "unit": "µM"},
      {"measurement": "IC50", "setting": "[3]", "result": "> 50", "unit": "µM"}
    ]},
    {"compound": "CC[C@H]1O[C@@H]2O[C@H](/C=C/C=C/C=C/c3oc(=O)cc(OCC=C(C)C)c3C)[C@H](O)[C@]2(C)[C@@]1(C)O", "values": [
      {"measurement": "IC50", "setting": "[1]", "result": 48, "unit": "µM"},
      {"measurement": "IC50", "setting": "[2]", "result": 44, "unit": "µM"},
      {"measurement": "IC50", "setting": "[3]", "result": 37, "unit": "µM"}
    ]}
  ]
}
